Blank lines part the entries; values can stand above or below the molecule they belong to. Active and inactive are the calls of the source. No cut-off for these calls is given here. Numbered stars: 1 amine (or outer) side, 2 acyl side, 3 side chain; on linkers, the order of the positions; unused ones are H or OH. Bridge positions count the residues as written; N and C are the ends. Square brackets hold non-standard residues; d marks the D form. Peptide text beside a SMILES is read from it. I, II: the chains in the order shown. Phe(4-guanidino) = N=C(N)Nc1ccc(C[C@H](N)C(=O)O)cc1; X1 = O=C(C(=O)[*:2])[C@H](Cc1ccc(O)cc1)N[*:1]; NHCH2CH2N(Me)CH2CO = CN(CCN[*:1])CC(=O)[*:2]; NMeL = CN[C@@H](CC(C)C)C(=O)O; Pen = CC(C)(S)[C@H](N)C(=O)O; Suc = O=C(CCC(=O)[*:2])[*:1]; X4 = O=C(CSCC(=O)[*:2])[*:1]; Sar = CNCC(=O)O
Assays:
[1] = molecular target: T1, IgG receptor FcRn large subunit p51 (Homo sapiens, UniProt P55899); assay: Ratio of RF-Pen-NMeAla-GHF-X-NMeLeu-YPC IC50 to compound IC50 for soluble human FcRn
[2] = test system: Mus musculus; assay: Increase in human IgG catabolism in endogenous FcRn/beta2m gene knockout TG32B transgenic mouse harboring human FcRn at 1 mg/kg, iv QD for 4 consecutive days measured after 24 hrs by ELISA; format: functional, organism-based; set-up: dose 1 mg/kg
Summary of the method: (§1)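 TG32B mice (muFcRn−/−, muβ2m−/−, huFcRn+/+, huβ2m+/+), 4 per group, got 500 mg/kg hIgG (pooled subtypes) iv at 0 h. Peptide or vehicle (20 mM sodium acetate, pH 5) was given iv at 24, 48, 72 and 96 h. Blood was taken before each injection and at 30, 120 and 168 h. Serum hIgG was measured by ELISA: goat anti-hIgG(Fab) capture, goat anti-hIgG(Fc)-HRP detection.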

[3] = molecular target: T1, IgG receptor FcRn large subunit p51; assay: Inhibition of IgG binding to soluble human FcRn after 2 hrs by competition ELISA
[4] = molecular target: T1, IgG receptor FcRn large subunit p51; assay: Ratio of QRF-Asp-TGHFGGLYP-Lys-NGP IC50 to compound IC50 for soluble human FcRn
[5] = molecular target: T1, IgG receptor FcRn large subunit p51; assay: Ratio of RF-Pen-TG-4GuPhe-G-Sar-NMeLeu-YPC IC50 to compound IC50 for soluble human FcRn
[6] = molecular target: T1, IgG receptor FcRn large subunit p51; assay: Ratio of RF-Pen-TGHF-valerolactam-NMeLeu-YPC IC50 to compound IC50 for soluble human FcRn
[7] = test system: Mus musculus; assay: Increase in human IgG catabolism in iv dosed endogenous FcRn/beta2m gene knockout TG32B transgenic mouse harboring human FcRn administered QD for 4 consecutive days measured after 24 hrs by ELISA; format: functional, organism-based; summary of the method: as §1
[8] = test system: Mus musculus; assay: Increase in human IgG catabolism in endogenous FcRn/beta2m gene knockout TG32B transgenic mouse harboring human FcRn at 5 mg/kg, iv QD for 4 consecutive days measured after 24 hrs by ELISA; format: functional, organism-based; set-up: dose 5 mg/kg; summary of the method: as §1
[9] = molecular target: T1, IgG receptor FcRn large subunit p51; assay: Ratio of RFCTGHFGGLYPC IC50 to compound IC50 for soluble human FcRn
[10] = molecular target: T1, IgG receptor FcRn large subunit p51; assay: Ratio of RF-Pen-TGHFG-Sar-NMeLeu-YPC IC50 to compound IC50 for soluble human FcRn
[11] = test system: Mus musculus; assay: Increase in human IgG catabolism in endogenous FcRn/beta2m gene knockout TG32B transgenic mouse harboring human FcRn at 2.5 mg/kg, iv QD for 4 consecutive days measured after 24 hrs by ELISA; format: functional, organism-based; set-up: dose 2.5 mg/kg; summary of the method: as §1

T1 sequence (P55899 whole entry): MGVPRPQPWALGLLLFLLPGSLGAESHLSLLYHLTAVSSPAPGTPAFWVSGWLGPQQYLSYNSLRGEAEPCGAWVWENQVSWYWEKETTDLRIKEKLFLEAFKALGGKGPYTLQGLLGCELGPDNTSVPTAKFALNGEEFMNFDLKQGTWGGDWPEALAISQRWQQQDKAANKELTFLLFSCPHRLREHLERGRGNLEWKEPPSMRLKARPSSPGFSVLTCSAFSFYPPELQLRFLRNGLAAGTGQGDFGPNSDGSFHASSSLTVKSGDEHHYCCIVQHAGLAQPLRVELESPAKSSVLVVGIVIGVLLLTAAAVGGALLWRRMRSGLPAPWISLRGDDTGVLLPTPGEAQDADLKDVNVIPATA

Ratio IC50 [1]: 61 | IC50 [3]: 18 nM
Compound: CC(C)C[C@H]1C(=O)N[C@@H](Cc2ccc(O)cc2)C(=O)C(=O)N2CCC[C@H]2C(=O)N[C@H](C(N)=O)CSSC(C)(C)[C@H](NC(=O)[C@H](Cc2ccccc2)NC(=O)[C@H](CCCNC(=N)N)NC(=O)CCC(=O)NCCN(C)CC(=O)N[C@@H](CCCNC(=N)N)C(=O)N[C@@H](Cc2ccccc2)C(=O)N[C@@H]2C(=O)N(C)[C@@H](C)C(=O)NCC(=O)N[C@@H](Cc3c[nH]cn3)C(=O)N[C@@H](Cc3ccccc3)C(=O)N[C@H]3CCCN(CC(=O)N(C)[C@@H](CC(C)C)C(=O)N[C@@H](Cc4ccc(O)cc4)C(=O)C(=O)N4CCC[C@H]4C(=O)N[C@H](C(N)=O)CSSC2(C)C)C3=O)C(=O)N(C)[C@@H](C)C(=O)NCC(=O)N[C@@H](Cc2c[nH]cn2)C(=O)N[C@@H](Cc2ccccc2)C(=O)N[C@H]2CCCN(CC(=O)N1C)C2=O
Activity [2]: Active

Ratio IC50 [4]: 38 | IC50 [3]: 580 nM
Compound: CC(C)C[C@H]1C(=O)N[C@@H](Cc2ccc(O)cc2)C(=O)C(=O)N2CCC[C@H]2C(=O)N[C@H](C(=O)N[C@@H](CC(N)=O)C(=O)NCC(=O)N2CCC[C@H]2C(N)=O)CCCCNC(=O)C[C@H](NC(=O)[C@H](Cc2ccccc2)NC(=O)CSCC(=O)N[C@@H](CCC(N)=O)C(=O)N[C@@H](CCCNC(=N)N)C(=O)N[C@@H](Cc2ccccc2)C(=O)N[C@H]2CC(=O)NCCCC[C@@H](C(=O)N[C@@H](CC(N)=O)C(=O)NCC(=O)N3CCC[C@H]3C(N)=O)NC(=O)[C@@H]3CCCN3C(=O)C(=O)[C@H](Cc3ccc(O)cc3)NC(=O)[C@H](CC(C)C)N(C)C(=O)CN(C)C(=O)CNC(=O)[C@H](Cc3ccccc3)NC(=O)[C@H](Cc3c[nH]cn3)NC(=O)CNC(=O)[C@H]([C@@H](C)O)NC2=O)C(=O)N[C@@H]([C@@H](C)O)C(=O)NCC(=O)N[C@@H](Cc2c[nH]cn2)C(=O)N[C@@H](Cc2ccccc2)C(=O)NCC(=O)N(C)CC(=O)N1C (I: QRFDTGHFG[Sar][NMeL][X1]PKNGP-NH2 / II: FDTGHFG[Sar][NMeL][X1]PKNGP-NH2; lactam I:4-I:14, II:2-II:12; linker I:N-II:N via X4)

Ratio IC50 [5]: 50
Compound: CC(C)C[C@H]1C(=O)N[C@@H](Cc2ccc(O)cc2)C(=O)C(=O)N2CCC[C@H]2C(=O)N[C@H](C(N)=O)CSSC(C)(C)[C@H](NC(=O)[C@H](Cc2ccccc2)NC(=O)[C@H](CCCNC(=N)N)NC(=O)CCC(=O)N[C@@H](CCCNC(=N)N)C(=O)N[C@@H](Cc2ccccc2)C(=O)N[C@@H]2C(=O)N[C@@H]([C@@H](C)O)C(=O)NCC(=O)N[C@@H](Cc3ccc(NC(=N)N)cc3)C(=O)NCC(=O)N(C)CC(=O)N(C)[C@@H](CC(C)C)C(=O)N[C@@H](Cc3ccc(O)cc3)C(=O)C(=O)N3CCC[C@H]3C(=O)N[C@H](C(N)=O)CSSC2(C)C)C(=O)N[C@@H]([C@@H](C)O)C(=O)NCC(=O)N[C@@H](Cc2ccc(NC(=N)N)cc2)C(=O)NCC(=O)N(C)CC(=O)N1C (I: RF[Pen]TG[Phe(4-guanidino)]G[Sar][NMeL][X1]PC-NH2 / II: RF[Pen]TG[Phe(4-guanidino)]G[Sar][NMeL][X1]PC-NH2; disulfide I:3-I:12, II:3-II:12; linker I:N-II:N via Suc)
Activity [2]: Active

Ratio IC50 [6]: 110
Compound: CC(C)C[C@H]1C(=O)N[C@@H](Cc2ccc(O)cc2)C(=O)C(=O)N2CCC[C@H]2C(=O)N[C@H](C(N)=O)CSSC(C)(C)[C@H](NC(=O)[C@H](Cc2ccccc2)NC(=O)[C@H](CCCNC(=N)N)NC(=O)CCC(=O)NCCN(C)CC(=O)N[C@@H](CCCNC(=N)N)C(=O)N[C@@H](Cc2ccccc2)C(=O)N[C@@H]2C(=O)N[C@@H]([C@@H](C)O)C(=O)NCC(=O)N[C@@H](Cc3c[nH]cn3)C(=O)N[C@@H](Cc3ccccc3)C(=O)N[C@H]3CCCN(CC(=O)N(C)[C@@H](CC(C)C)C(=O)N[C@@H](Cc4ccc(O)cc4)C(=O)C(=O)N4CCC[C@H]4C(=O)N[C@H](C(N)=O)CSSC2(C)C)C3=O)C(=O)N[C@@H]([C@@H](C)O)C(=O)NCC(=O)N[C@@H](Cc2c[nH]cn2)C(=O)N[C@@H](Cc2ccccc2)C(=O)N[C@H]2CCCN(CC(=O)N1C)C2=O
Activity [7]: Active

IC50 [3]: 50 nM
Compound: CC(C)C[C@H]1C(=O)N[C@@H](Cc2ccc(O)cc2)C(=O)C(=O)N2CCC[C@H]2C(=O)N[C@H](C(N)=O)CCCCNC(=O)C[C@H](NC(=O)[C@H](Cc2ccccc2)NC(=O)[C@H](CCCNC(=N)N)NC(=O)CCC(=O)NCCN(C)CC(=O)N[C@@H](CCCNC(=N)N)C(=O)N[C@@H](Cc2ccccc2)C(=O)N[C@H]2CC(=O)NCCCC[C@@H](C(N)=O)NC(=O)[C@@H]3CCCN3C(=O)C(=O)[C@H](Cc3ccc(O)cc3)NC(=O)[C@H](CC(C)C)N(C)C(=O)CN(C)C(=O)CNC(=O)[C@H](Cc3ccccc3)NC(=O)[C@H](Cc3c[nH]cn3)NC(=O)CNC(=O)[C@H]([C@@H](C)O)NC2=O)C(=O)N[C@@H]([C@@H](C)O)C(=O)NCC(=O)N[C@@H](Cc2c[nH]cn2)C(=O)N[C@@H](Cc2ccccc2)C(=O)NCC(=O)N(C)CC(=O)N1C (I: [NHCH2CH2N(Me)CH2CO]RFDTGHFG[Sar][NMeL][X1]PK-NH2 / II: RFDTGHFG[Sar][NMeL][X1]PK-NH2; lactam I:4-I:14, II:3-II:13; linker I:N-II:N via Suc)
Activity [8]: Active

Ratio IC50 [9]: 12
Compound: CC(C)C[C@@H]1NC(=O)CNC(=O)CNC(=O)[C@H](Cc2ccccc2)NC(=O)[C@H](Cc2c[nH]cn2)NC(=O)CNC(=O)[C@H]([C@@H](C)O)NC(=O)[C@@H](NC(=O)[C@H](Cc2ccccc2)NC(=O)[C@H](CCCNC(=N)N)NC(=O)CCC(=O)NCCN(C)CC(=O)N[C@@H](CCCNC(=N)N)C(=O)N[C@@H](Cc2ccccc2)C(=O)N[C@H]2CSSC[C@@H](C(N)=O)NC(=O)[C@@H]3CCCN3C(=O)C(=O)[C@H](Cc3ccc(O)cc3)NC(=O)[C@H](CC(C)C)NC(=O)CNC(=O)CNC(=O)[C@H](Cc3ccccc3)NC(=O)[C@H](Cc3c[nH]cn3)NC(=O)CNC(=O)[C@H]([C@@H](C)O)NC2=O)CSSC[C@@H](C(N)=O)NC(=O)[C@@H]2CCCN2C(=O)C(=O)[C@H](Cc2ccc(O)cc2)NC1=O

Ratio IC50 [10]: 200 | IC50 [3]: 2.6 nM
Compound: CC(C)C[C@H]1C(=O)N[C@@H](Cc2ccc(O)cc2)C(=O)C(=O)N2CCC[C@H]2C(=O)N[C@H](C(N)=O)CSSC(C)(C)[C@H](NC(=O)[C@H](Cc2ccccc2)NC(=O)[C@H](CCCNC(=N)N)NC(=O)CN(C)CCNC(=O)CCC(=O)N[C@@H](CCCNC(=N)N)C(=O)N[C@@H](Cc2ccccc2)C(=O)N[C@@H]2C(=O)N[C@@H]([C@@H](C)O)C(=O)NCC(=O)N[C@@H](Cc3c[nH]cn3)C(=O)N[C@@H](Cc3ccccc3)C(=O)NCC(=O)N(C)CC(=O)N(C)[C@@H](CC(C)C)C(=O)N[C@H](Cc3ccc(O)cc3)C(=O)C(=O)N3CCC[C@H]3C(=O)N[C@H](C(N)=O)CSSC2(C)C)C(=O)N[C@@H]([C@@H](C)O)C(=O)NCC(=O)N[C@@H](Cc2c[nH]cn2)C(=O)N[C@@H](Cc2ccccc2)C(=O)NCC(=O)N(C)CC(=O)N1C
Activity [11]: Active

Ratio IC50 [10]: 220
Compound: CC(C)C[C@H]1C(=O)N[C@@H](Cc2ccc(O)cc2)C(=O)C(=O)N2CCC[C@H]2C(=O)N[C@H](C(N)=O)CSSC(C)(C)[C@H](NC(=O)[C@H](Cc2ccccc2)NC(=O)[C@H](CCCNC(=N)N)NC(=O)CCC(=O)N[C@@H](CCCNC(=N)N)C(=O)N[C@@H](Cc2ccccc2)C(=O)N[C@@H]2C(=O)N[C@@H]([C@@H](C)O)C(=O)NCC(=O)N[C@@H](Cc3c[nH]cn3)C(=O)N[C@@H](Cc3ccccc3)C(=O)NCC(=O)N(C)CC(=O)N(C)[C@@H](CC(C)C)C(=O)N[C@@H](Cc3ccc(O)cc3)C(=O)C(=O)N3CCC[C@H]3C(=O)N[C@H](C(N)=O)CSSC2(C)C)C(=O)N[C@@H]([C@@H](C)O)C(=O)NCC(=O)N[C@@H](Cc2c[nH]cn2)C(=O)N[C@@H](Cc2ccccc2)C(=O)NCC(=O)N(C)CC(=O)N1C
Activity [11]: Active | Activity [8]: Active | Activity [2]: Active | Activity [7]: Active

From ChEMBL document CHEMBL1156264, “Synthesis and structure-activity relationships of dimeric peptide antagonists of the human immunoglobulin G-human neonatal Fc receptor (IgG-FcRn) interaction” (J Med Chem, 2010)
